Reference: publication PMC6028884 (Clinical Pharmacokinetics, 2017)
“Also recorded” adds a separate entry of the source.

Legend:
[1] = cited from earlier work
CYP2D6 = conditions: in vitro; cited from earlier work
cytochrome P450 (CYP) 3A = conditions: in vitro; cited from earlier work
rheumatoid arthritis = conditions: phase IIb studies, 12 weeks; cited from earlier work
[2] = format: in vivo, human
Summary of the method: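 Used a two-compartment population PK model with first-order absorption and elimination, fitted by nonlinear mixed-effects modelling. Data were LC-MS plasma concentrations from healthy subjects and RA patients given 1–48 mg immediate-release oral doses. Simulations ran 200 replicates using demographics of RA patients from two phase IIb trials.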

[3] = Population pharmacokinetic analysis; format: in vivo, human
[4] = immediate-release formulation, compared with fasting conditions; cited from earlier work
[5] = cited from earlier work; remark: listed apart in the source
plasma protein = conditions: cited from earlier work
[6] = strong CYP3A inhibitor ketoconazole; cited from earlier work
[7] = matched on sex and creatinine clearance
[8] = steady state, matching on other covariates
[9] = Population analysis, point estimate (%RSE), final model

Compound: O=C(Nc1nc2cccc(-c3ccc(CN4CCS(=O)(=O)CC4)cc3)n2n1)C1CC1 [filgotinib]
- oral clearance in subjects with RA compared with healthy subjects [1]: lower

Compound: C[C@@H]1CCN(C(=O)CC#N)C[C@@H]1N(C)c1ncnc2[nH]ccc12 [tofacitinib]
- oral clearance in subjects with RA compared with healthy subjects [1]: lower

Compound: CC[C@@H]1CN(C(=O)NCC(F)(F)F)C[C@@H]1c1cnc2cnc3[nH]ccc3n12 [upadacitinib, Upadacitinib]
- contribution of CYP2D6 to metabolism (CYP2D6): potentially minor metabolic contribution; also recorded: minor contributor
- substrate status for CYP3A (cytochrome P450 (CYP) 3A): non-sensitive substrate
- safety profile (rheumatoid arthritis): acceptable safety profile
- AUC, body weight < 60 kg or > 100 kg compared with 60-100 kg [2, 7]: same
- higher Cmax, body weight < 60 kg compared with 60-100 kg [2, 7]: approximately 10%
- lower Cmax, body weight > 100 kg compared with 60-100 kg [2, 7]: approximately 10%
- higher Cmax in females compared with males ([2]; steady state): 26%
- higher upadacitinib AUC in females relative to males [2, 8]: 16%
- higher upadacitinib AUC in subjects with RA relative to healthy volunteers [2, 8]: 32%
- linearity of pharmacokinetics with respect to dose ([3]; 1-48 mg immediate-release doses): dose-proportional; also recorded: did not deviate significantly from linearity; also recorded: did not significantly deviate from linearity
- ALAG1 ([3]; Bootstrap analysis, mean): 0.48 h
- Additive residual error SD ([3]; Bootstrap analysis, mean): 0.17 ng/mL
- Exponent for the effect of body weight on Vc/F (θ5) ([3]; Bootstrap analysis, mean): 0.50
- Ka ([3]; Bootstrap analysis, mean): 20.1 h⁻¹
- Proportional residual error SD ([3]; Bootstrap analysis, mean): 31%
- Q/F ([3]; Bootstrap analysis, mean): 3.24 L/h
- Ratio of CL/F in RA patients compared with healthy subjects (θ1) ([3]; Bootstrap analysis, mean): 0.76
- Ratio of CL/F in females compared with males (θ2) ([3]; Bootstrap analysis, mean): 0.86
- Ratio of Vc/F in females compared with males (θ4) ([3]; Bootstrap analysis, mean): 0.75
- Vc/F ([3]; Bootstrap analysis, mean): 145 L
- Vp/F ([3]; Bootstrap analysis, mean): 65.4 L
- ωIOV2 on ALAG1 (phase II study visits only) ([3]; Bootstrap analysis, mean): 0.079
- CL/F ([3]; Bootstrap analysis, mean (188 successful runs out of 200)): 39.8 L/h
- ALAG1 ([3]; Bootstrap analysis, median): 0.48 h
- Additive residual error SD ([3]; Bootstrap analysis, median): 0.17 ng/mL
- Exponent for the effect of body weight on Vc/F (θ5) ([3]; Bootstrap analysis, median): 0.50
- Ka ([3]; Bootstrap analysis, median): 12.2 h⁻¹
- Proportional residual error SD ([3]; Bootstrap analysis, median): 31%
- Q/F ([3]; Bootstrap analysis, median): 3.23 L/h
- Ratio of CL/F in RA patients compared with healthy subjects (θ1) ([3]; Bootstrap analysis, median): 0.76
- Ratio of CL/F in females compared with males (θ2) ([3]; Bootstrap analysis, median): 0.86
- Ratio of Vc/F in females compared with males (θ4) ([3]; Bootstrap analysis, median): 0.75
- Vc/F ([3]; Bootstrap analysis, median): 145 L
- Vp/F ([3]; Bootstrap analysis, median): 64.6 L
- ωIOV2 on ALAG1 (phase II study visits only) ([3]; Bootstrap analysis, median): 0.079
- CL/F ([3]; Bootstrap analysis, median (188 successful runs out of 200)): 39.8 L/h
- ALAG1 [3, 9]: 0.48 (0.017) h
- Additive residual error SD [3, 9]: 0.18 (13) ng/mL
- Proportional residual error SD [3, 9]: 31 (13) %
- Q/F [3, 9]: 3.23 (2.5) L/h
- Ratio of CL/F in RA patients compared with healthy subjects (θ1) [3, 9]: 0.76 (2.9)
- Ratio of CL/F in females compared with males (θ2) [3, 9]: 0.86 (2.8)
- Ratio of Vc/F in females compared with males (θ4) [3, 9]: 0.75 (1.6)
- Vp/F [3, 9]: 64.3 (1.1) L
- ωIOV2 on ALAG1 (phase II study visits only) [3, 9]: 0.08 (1.5)
- Exponent for the effect of body weight on Vc/F (θ5) ([3]; Population analysis, point estimate (%RSE), final model, (BW/74 kg)^θ5): 0.50 (15.8)
- Vc/F ([3]; Population analysis, point estimate (%RSE), final model, reference male, 74 kg): 146 (2.2) L
- Ka ([3]; Population analysis, point estimate, final model): 12.3 h⁻¹
- correlation of clearance with body weight ([3]; in vivo): not correlated
- lower CL/F in females compared with males ([3]; in vivo): 14%
- effect of CYP2D6 phenotype on upadacitinib clearance ([3]; phenotype determined from pharmacogenetic analysis): not correlated; also recorded: not a statistically significant covariate
- absorption lag time (ALAG1), estimate (95% CI) ([3]; typical healthy male): 0.48 (0.47–0.49) h
- mean absorption time (calculated as 1/Ka), estimate (95% CI) ([3]; typical healthy male): 0.08 (0.04–0.12) h
- oral clearance (CL/F), population estimate (95% bootstrap CI) ([3]; typical healthy male, body weight 74 kg, creatinine clearance […]): 39.7 (37.8–41.5) L/h
- decrease of Cmax by food [4]: approximately 20%
- delay of time to Cmax (Tmax) by food [4]: approximately 2 h
- upadacitinib dose eliminated unchanged in urine [5]: Approximately 20%
- accumulation in plasma ([5]; multiple twice-daily dosing): no accumulation
- dose proportionality of exposures ([5]; over the evaluated dose range): approximately dose proportional
- functional half-life ([5]; phase I studies, immediate-release capsules): approximately 4 h
- tolerability ([5]; single doses up to 48 mg and multiple twice-daily doses up to 24 mg, immediate-release capsules): well-tolerated
- plasma protein binding (plasma protein): < 50%
- increase of upadacitinib exposures by ketoconazole [6]: approximately 75%
